Legend:
[1] = test system: Tyrosine-protein kinase ABL1 (Homo sapiens), P00519 [F317I]; assay: Binding affinity to human non-phosphorylated ABL1 F317I mutant (S229 to K512 residues) expressed in mammalian expression system assessed as residual binding level at 1 uM by Kinomescan method relative to control
Method in brief: (§1)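 Kinome-wide selectivity panel run by the KINOMEscan method, with the test compound at a single concentration of 1 μM. Wild-type and mutant kinases were profiled in the same screen.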

[2] = target: Tyrosine-protein kinase JAK2 (Homo sapiens) (UniProt O60674); assay: Binding affinity to wild-type human partial length JAK2 JH1 catalytic domain (A829 to G1132 residues) expressed in mammalian expression system assessed as residual binding level at 1 uM by Kinomescan method relative to control
[3] = test system: Tyrosine-protein kinase ABL1 (Homo sapiens), P00519 [Y253F]; assay: Binding affinity to human phosphorylated ABL1 Y253F mutant (S229 to K512 residues) expressed in mammalian expression system assessed as residual binding level at 1 uM by Kinomescan method relative to control; method in brief: as §1
[4] = test system: Epidermal growth factor receptor (Homo sapiens), P00533 [UNDEFINED MUTATION]; assay: Binding affinity to human partial length EGFR E746-A750del mutant expressed in bacterial expression system assessed as residual binding level at 1 uM by Kinomescan method relative to control; method in brief: as §1
[5] = target: Serine/threonine-protein kinase TAO2 (Homo sapiens) (UniProt Q9UL54); assay: Binding affinity to wild-type human partial length TAOK2 (M1 to A320 residues) expressed in mammalian expression system assessed as residual binding level at 1 uM by Kinomescan method relative to control
[6] = target: Cyclin-dependent kinase 16 (Homo sapiens) (UniProt Q00536); assay: Binding affinity to wild-type human partial length PCTK1 (G160 to A474 residues) expressed in mammalian expression system assessed as residual binding level at 1 uM by Kinomescan method relative to control
[7] = target: Tyrosine-protein kinase BTK (Homo sapiens) (UniProt Q06187); assay: Binding affinity to wild-type human full length BTK (M1 to S659 residues) expressed in mammalian expression system assessed as residual binding level at 1 uM by Kinomescan method relative to control
[8] = target: Cyclin-dependent kinase-like 5 (Homo sapiens) (UniProt O76039); assay: Binding affinity to wild-type human partial length CDKL5 (M1 to S337 residues) expressed in mammalian expression system assessed as residual binding level at 1 uM by Kinomescan method relative to control
Cyclin-dependent kinase-like 5 (Homo sapiens), sequence (O76039 whole entry, the tested form may be a part): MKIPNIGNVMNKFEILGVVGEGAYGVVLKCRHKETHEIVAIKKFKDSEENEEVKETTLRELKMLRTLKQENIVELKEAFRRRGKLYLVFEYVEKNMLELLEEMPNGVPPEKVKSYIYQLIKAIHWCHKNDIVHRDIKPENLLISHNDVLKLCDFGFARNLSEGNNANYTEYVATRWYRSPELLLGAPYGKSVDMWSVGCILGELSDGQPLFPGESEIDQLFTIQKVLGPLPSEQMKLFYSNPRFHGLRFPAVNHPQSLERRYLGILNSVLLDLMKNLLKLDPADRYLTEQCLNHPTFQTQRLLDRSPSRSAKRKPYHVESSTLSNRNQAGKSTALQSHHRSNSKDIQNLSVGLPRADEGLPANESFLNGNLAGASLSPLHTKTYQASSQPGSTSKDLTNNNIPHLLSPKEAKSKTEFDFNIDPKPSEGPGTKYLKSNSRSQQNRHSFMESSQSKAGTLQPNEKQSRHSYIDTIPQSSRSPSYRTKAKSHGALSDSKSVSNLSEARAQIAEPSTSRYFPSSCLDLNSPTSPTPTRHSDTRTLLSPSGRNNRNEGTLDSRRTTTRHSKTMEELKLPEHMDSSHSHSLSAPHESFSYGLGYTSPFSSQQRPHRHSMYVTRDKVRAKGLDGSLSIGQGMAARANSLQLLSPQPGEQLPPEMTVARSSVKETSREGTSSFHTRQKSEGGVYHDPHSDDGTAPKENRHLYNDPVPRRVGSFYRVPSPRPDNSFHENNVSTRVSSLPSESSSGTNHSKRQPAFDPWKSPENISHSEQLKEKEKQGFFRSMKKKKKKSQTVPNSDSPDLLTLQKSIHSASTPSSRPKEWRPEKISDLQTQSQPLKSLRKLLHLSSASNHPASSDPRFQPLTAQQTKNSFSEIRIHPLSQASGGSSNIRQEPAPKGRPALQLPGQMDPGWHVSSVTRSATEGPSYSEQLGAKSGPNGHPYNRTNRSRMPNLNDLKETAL

[9] = target: Tyrosine-protein kinase Yes (Homo sapiens) (UniProt P07947); assay: Binding affinity to wild-type human partial length YES (T257 to L543 residues) expressed in bacterial expression system assessed as residual binding level at 1 uM by Kinomescan method relative to control
Tyrosine-protein kinase Yes (Homo sapiens), sequence (P07947 2-543 limits assumed): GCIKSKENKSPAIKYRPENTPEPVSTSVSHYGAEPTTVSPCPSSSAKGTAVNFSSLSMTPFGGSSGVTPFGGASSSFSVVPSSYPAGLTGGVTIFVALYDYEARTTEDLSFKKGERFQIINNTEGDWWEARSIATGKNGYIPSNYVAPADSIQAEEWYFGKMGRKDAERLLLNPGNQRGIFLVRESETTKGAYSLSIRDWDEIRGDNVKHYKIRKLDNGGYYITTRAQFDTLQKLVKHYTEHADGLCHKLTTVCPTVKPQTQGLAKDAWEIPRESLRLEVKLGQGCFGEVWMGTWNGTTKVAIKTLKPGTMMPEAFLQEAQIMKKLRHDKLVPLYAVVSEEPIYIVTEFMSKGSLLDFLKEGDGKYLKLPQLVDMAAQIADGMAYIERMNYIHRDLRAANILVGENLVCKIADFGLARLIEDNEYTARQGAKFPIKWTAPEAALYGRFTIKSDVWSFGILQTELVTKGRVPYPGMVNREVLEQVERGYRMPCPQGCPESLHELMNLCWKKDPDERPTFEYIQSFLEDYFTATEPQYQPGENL

[10] = target: Serine/threonine-protein kinase RIO2 (Homo sapiens) (UniProt Q9BVS4); assay: Binding affinity to wild-type human partial length RIOK2 (M1 to D313 residues) expressed in mammalian expression system assessed as residual binding level at 1 uM by Kinomescan method relative to control
Serine/threonine-protein kinase RIO2 (Homo sapiens), sequence (Q9BVS4 whole entry, looked up, the tested form may be a part): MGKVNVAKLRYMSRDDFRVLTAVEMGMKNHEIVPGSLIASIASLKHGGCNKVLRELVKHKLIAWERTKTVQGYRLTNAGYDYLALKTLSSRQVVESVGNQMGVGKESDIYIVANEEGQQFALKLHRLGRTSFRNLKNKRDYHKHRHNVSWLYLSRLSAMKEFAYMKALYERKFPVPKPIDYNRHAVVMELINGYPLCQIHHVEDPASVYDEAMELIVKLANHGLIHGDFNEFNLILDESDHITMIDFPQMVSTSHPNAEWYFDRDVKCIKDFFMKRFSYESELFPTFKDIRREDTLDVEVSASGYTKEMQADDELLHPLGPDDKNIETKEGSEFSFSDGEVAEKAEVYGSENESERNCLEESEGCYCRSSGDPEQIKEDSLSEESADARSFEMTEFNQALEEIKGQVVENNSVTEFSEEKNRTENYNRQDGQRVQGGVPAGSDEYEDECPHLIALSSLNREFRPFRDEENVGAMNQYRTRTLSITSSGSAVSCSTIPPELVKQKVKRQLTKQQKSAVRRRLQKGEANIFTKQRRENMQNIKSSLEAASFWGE

[11] = target: TGF-beta receptor type-2 (Homo sapiens) (UniProt P37173); assay: Binding affinity to wild-type human partial length TGFBR2 (I218 to K567 residues) expressed in bacterial expression system assessed as residual binding level at 1 uM by Kinomescan method relative to control
TGF-beta receptor type-2 (Homo sapiens), sequence (P37173 whole entry, the tested form may be a part): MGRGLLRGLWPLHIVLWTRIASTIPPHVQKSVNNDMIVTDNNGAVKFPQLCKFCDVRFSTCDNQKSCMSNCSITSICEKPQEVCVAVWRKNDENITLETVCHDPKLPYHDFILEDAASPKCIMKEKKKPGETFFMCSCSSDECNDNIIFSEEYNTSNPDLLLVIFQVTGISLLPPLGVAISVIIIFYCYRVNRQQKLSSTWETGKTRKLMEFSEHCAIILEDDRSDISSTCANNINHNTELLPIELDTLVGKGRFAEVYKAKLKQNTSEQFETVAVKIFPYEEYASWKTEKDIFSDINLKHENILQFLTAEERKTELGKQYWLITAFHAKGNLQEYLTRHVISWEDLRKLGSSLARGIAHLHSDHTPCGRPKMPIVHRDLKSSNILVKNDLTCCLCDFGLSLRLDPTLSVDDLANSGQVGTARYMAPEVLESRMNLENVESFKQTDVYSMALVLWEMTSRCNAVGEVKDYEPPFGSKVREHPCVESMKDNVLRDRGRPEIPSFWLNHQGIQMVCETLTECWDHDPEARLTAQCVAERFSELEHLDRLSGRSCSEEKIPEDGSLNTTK

[12] = target: Non-receptor tyrosine-protein kinase TNK1 (Homo sapiens) (UniProt Q13470); assay: Binding affinity to wild-type human full length TNK1 (M1 to P661 residues) expressed in bacterial expression system assessed as residual binding level at 1 uM by Kinomescan method relative to control
[13] = target: Calcium/calmodulin-dependent protein kinase type II subunit alpha (Homo sapiens) (UniProt Q9UQM7); assay: Binding affinity to wild-type human partial length CAMK2A (M1 to K328 residues) expressed in bacterial expression system assessed as residual binding level at 1 uM by Kinomescan method relative to control
[14] = target: Mitogen-activated protein kinase kinase kinase kinase 3 (Homo sapiens) (UniProt Q8IVH8); assay: Binding affinity to wild-type human partial length MAP4K3 (M1 to D301 residues) expressed in bacterial expression system assessed as residual binding level at 1 uM by Kinomescan method relative to control
[15] = target: Calcium/calmodulin-dependent protein kinase type II subunit gamma (Homo sapiens) (UniProt Q13555); assay: Binding affinity to wild-type human partial length CAMK2G (R9 to A303 residues) expressed in bacterial expression system assessed as residual binding level at 1 uM by Kinomescan method relative to control
Calcium/calmodulin-dependent protein kinase type II subunit gamma (Homo sapiens), sequence (Q13555 whole entry, the tested form may be a part): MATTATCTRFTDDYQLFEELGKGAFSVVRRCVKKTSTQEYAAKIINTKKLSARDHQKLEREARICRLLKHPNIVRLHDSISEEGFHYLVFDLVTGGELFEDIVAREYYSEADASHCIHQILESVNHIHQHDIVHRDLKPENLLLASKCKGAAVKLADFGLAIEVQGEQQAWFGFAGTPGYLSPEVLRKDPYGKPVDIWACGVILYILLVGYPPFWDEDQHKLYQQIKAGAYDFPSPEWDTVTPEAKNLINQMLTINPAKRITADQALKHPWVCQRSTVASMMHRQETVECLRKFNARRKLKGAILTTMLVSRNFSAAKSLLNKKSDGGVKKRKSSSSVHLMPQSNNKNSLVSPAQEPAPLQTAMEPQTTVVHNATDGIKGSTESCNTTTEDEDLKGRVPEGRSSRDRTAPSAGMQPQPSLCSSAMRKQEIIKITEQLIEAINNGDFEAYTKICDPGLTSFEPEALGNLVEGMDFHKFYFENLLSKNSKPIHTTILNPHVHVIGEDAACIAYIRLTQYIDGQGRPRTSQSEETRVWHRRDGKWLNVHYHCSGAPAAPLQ

[16] = test system: Epidermal growth factor receptor (Homo sapiens), P00533 [T790M]; assay: Binding affinity to human partial length EGFR T790M mutant (R669 to G1022 residues) expressed in mammalian expression system assessed as residual binding level at 1 uM by Kinomescan method relative to control; method in brief: as §1
[17] = target: Serine/threonine-protein kinase 17B (Homo sapiens) (UniProt O94768); assay: Binding affinity to wild-type human full length DRAK2 (M1 to C372 residues) expressed in bacterial expression system assessed as residual binding level at 1 uM by Kinomescan method relative to control
Serine/threonine-protein kinase 17B (Homo sapiens), sequence (O94768 whole entry, the tested form may be a part): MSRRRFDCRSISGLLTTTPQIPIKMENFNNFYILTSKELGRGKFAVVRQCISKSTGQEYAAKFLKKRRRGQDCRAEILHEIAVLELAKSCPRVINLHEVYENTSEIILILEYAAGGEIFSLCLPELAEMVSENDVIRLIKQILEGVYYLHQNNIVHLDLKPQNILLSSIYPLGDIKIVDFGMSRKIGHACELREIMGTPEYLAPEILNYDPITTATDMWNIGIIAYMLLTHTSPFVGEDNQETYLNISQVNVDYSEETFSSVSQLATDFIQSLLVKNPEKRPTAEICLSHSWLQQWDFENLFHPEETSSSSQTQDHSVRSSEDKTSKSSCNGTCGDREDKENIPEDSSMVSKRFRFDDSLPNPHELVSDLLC

[18] = target: Serine/threonine-protein kinase Sgk3 (Homo sapiens) (UniProt Q96BR1); assay: Binding affinity to wild-type human partial length SGK3 (M119 to L496 residues) expressed in mammalian expression system assessed as residual binding level at 1 uM by Kinomescan method relative to control
[19] = target: Bone morphogenetic protein receptor type-1A (Homo sapiens) (UniProt P36894); assay: Binding affinity to wild-type human partial length BMPR1A (Q214 to I532 residues) expressed in bacterial expression system assessed as residual binding level at 1 uM by Kinomescan method relative to control
Bone morphogenetic protein receptor type-1A (Homo sapiens), sequence (P36894 whole entry, the tested form may be a part): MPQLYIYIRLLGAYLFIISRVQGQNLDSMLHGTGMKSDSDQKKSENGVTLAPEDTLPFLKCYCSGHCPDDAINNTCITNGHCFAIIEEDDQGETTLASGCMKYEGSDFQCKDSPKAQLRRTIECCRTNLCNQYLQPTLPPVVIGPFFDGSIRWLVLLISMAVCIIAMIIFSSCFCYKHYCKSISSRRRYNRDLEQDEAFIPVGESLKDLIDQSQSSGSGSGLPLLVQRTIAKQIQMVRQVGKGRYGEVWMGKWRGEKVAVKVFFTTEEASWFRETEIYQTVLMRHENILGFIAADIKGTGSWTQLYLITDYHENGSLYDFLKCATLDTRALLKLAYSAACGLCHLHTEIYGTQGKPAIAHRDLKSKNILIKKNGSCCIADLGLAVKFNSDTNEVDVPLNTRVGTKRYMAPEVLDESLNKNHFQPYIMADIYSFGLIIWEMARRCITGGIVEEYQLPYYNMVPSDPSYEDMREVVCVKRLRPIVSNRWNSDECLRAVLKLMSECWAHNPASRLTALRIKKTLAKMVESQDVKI

[20] = target: Receptor tyrosine-protein kinase erbB-2 (Homo sapiens, UniProt P04626); assay: Binding affinity to wild-type human partial length ERBB2 (K646 to V1225 residues) expressed in mammalian expression system assessed as residual binding level at 1 uM by Kinomescan method relative to control
[21] = target: Calcium/calmodulin-dependent protein kinase type 1G (Homo sapiens) (UniProt Q96NX5); assay: Binding affinity to wild-type human partial length CAMK1G (M1 to A342 residues) expressed in bacterial expression system assessed as residual binding level at 1 uM by Kinomescan method relative to control
Calcium/calmodulin-dependent protein kinase type 1G (Homo sapiens), sequence (Q96NX5 whole entry, the tested form may be a part): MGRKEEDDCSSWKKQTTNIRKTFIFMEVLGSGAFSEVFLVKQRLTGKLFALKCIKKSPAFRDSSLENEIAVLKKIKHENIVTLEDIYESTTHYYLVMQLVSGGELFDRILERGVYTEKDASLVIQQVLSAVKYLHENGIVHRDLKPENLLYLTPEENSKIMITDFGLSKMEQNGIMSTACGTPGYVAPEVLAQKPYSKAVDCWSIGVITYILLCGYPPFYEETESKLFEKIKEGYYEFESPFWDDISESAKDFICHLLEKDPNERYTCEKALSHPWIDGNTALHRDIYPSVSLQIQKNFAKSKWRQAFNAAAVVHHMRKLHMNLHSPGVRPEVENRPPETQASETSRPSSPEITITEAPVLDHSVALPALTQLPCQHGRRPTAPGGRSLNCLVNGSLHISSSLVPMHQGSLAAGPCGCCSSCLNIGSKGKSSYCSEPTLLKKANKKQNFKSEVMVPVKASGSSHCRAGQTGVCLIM

[22] = target: Tyrosine-protein kinase Blk (Homo sapiens, UniProt P51451); assay: Inhibition of recombinant full length His-tagged human Blk cytoplasmic domain expressed in Baculovirus expression system by Z-LYTE assay
[23] = test system: Epidermal growth factor receptor (Homo sapiens), P00533 [G719S]; assay: Binding affinity to human partial length EGFR G719S mutant (R669 to V1011 residues) expressed in bacterial expression system assessed as residual binding level at 1 uM by Kinomescan method relative to control; method in brief: as §1
[24] = Drug uptake in mouse lung at 2 mg/kg, iv after 2 hrs; assay type: ADME, organism-based; conditions: read-out: Drug uptake
[25] = target: Dual serine/threonine and tyrosine protein kinase (Homo sapiens) (UniProt Q6XUX3); assay: Binding affinity to wild-type human full length RIPK5 (M1 to T929 residues) expressed in mammalian expression system assessed as residual binding level at 1 uM by Kinomescan method relative to control

Question: For C=CC(=O)Nc1cc(Nc2ncc(Cl)c(Nc3ccccc3S(=O)(=O)C(C)C)n2)c(OC)cc1N(C)CCN(C)C, which Activity [1] is on record?
Answer: Its Activity is 0.05%.

Question: What about the Activity [2] of the same compound?
Answer: Its Activity is 5.7%.

Question: And the Activity [3]?
Answer: The Activity was 2.1%.

Question: And the Activity [4]?
Answer: The Activity was 12%.

Question: What about the Activity [5] of the same compound?
Answer: The Activity was 52%.

Question: And the Activity [6]?
Answer: Its Activity is 91%.

Question: What about the Activity [7] of the same compound?
Answer: The Activity was 0%.

Question: What about the Activity [8] of the same compound?
Answer: The Activity was 91%.

Question: What about the Activity [9] of the same compound?
Answer: Its Activity is 17%.

Question: And the Activity [10]?
Answer: Its Activity is 93%.

Question: And the Activity [11]?
Answer: The Activity was 82%.

Question: And the Activity [12]?
Answer: The Activity was 3.3%.

Question: What about the Activity [13] of the same compound?
Answer: The Activity was 18%.

Question: And the Activity [14]?
Answer: Its Activity is 3.3%.

Question: And the Activity [15]?
Answer: The Activity was 26%.

Question: And the Activity [16]?
Answer: The Activity was 0%.

Question: What about the Activity [17] of the same compound?
Answer: The Activity was 100%.

Question: What about the Activity [18] of the same compound?
Answer: Its Activity is 53%.

Question: What about the Activity [19] of the same compound?
Answer: The Activity was 65%.

Question: What about the Activity [20] of the same compound?
Answer: The Activity was 0%.

Question: What about the Activity [21] of the same compound?
Answer: The Activity was 45%.

Question: What about the IC50 [22] of the same compound?
Answer: Its IC50 is 8 nM.

Question: And the Activity [23]?
Answer: Its Activity is 0%.

Question: And the concentration at 2 h [24]?
Answer: Its concentration at 2 h is 2360 nM.

Question: What about the Activity [25] of the same compound?
Answer: Its Activity is 60%.

— ChEMBL document CHEMBL4382192, “Discovery of a potent dual ALK and EGFR T790M inhibitor” (Eur J Med Chem, 2017)
